Source: ChEMBL document CHEMBL3271939, “Studies of antitumor agents. 1. Resolution of racemic 1-(tetrahydro-2-furanyl)-k-fluorouracil into the R and S isomers and examination of the biological activities of the isomers” (J Med Chem, 1977)
≈ marks a conversion by molar mass, not a printed value.

System: not listed separately
Test: Drug metabolism in mouse liver microsomes assessed as fluorouracil release by measuring antibacterial activity against Staphylococcus aureus 209P at 200 ug after 4 hrs by thin layer cup method in presence of NADPH
Format: ADME
Details: not given
Outline: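 Mouse liver microsomes in 10 mM phosphate buffer pH 7.4, 1.15% KCl (25% homogenate equivalent); 0.8 mL suspension, 0.1 mL of 50 mM NADPH stock, 200 µg isomer, made to 1 mL; 37 °C, 4 h. After CHCl3 extraction of unchanged substrate, FU in neutralized aqueous phase bioassayed against S. aureus 209P by thin-layer-cup method.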

`O=c1[nH]c(=O)n([C@H]2CCCO2)cc1F` and `O=c1[nH]c(=O)n([C@@H]2CCCO2)cc1F` are within 1.5-fold of each other in Drug metabolism: 10.32 µg/mL for the first, 13.16 µg/mL for the second.

System: not listed separately
Test: Antitumor activity against rat AH-130 cells allografted in Donryu rat assessed as inhibition of tumor growth at 90 mg/kg, ip administered daily for 7 days starting 24 hrs after tumor inoculation measured on 10th day post-tumor inoculation
Format: functional
Details: route intraperitoneal, read-out: TGI
Outline: (§1)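 Male Donryu rats (120 ± 5 g) inoculated s.c. in inguinal region with 5×10^6 AH-130 carcinoma or Yoshida sarcoma cells per rat; drug 90 mg/kg i.p. daily for 7 days starting 24 h later; six animals per group. Body weight and tumor weight measured on day 10 after inoculation; tumor weight compared with untreated control group to give % inhibition.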

Compared with `O=c1[nH]c(=O)n(C2CCCO2)cc1F` (racemic) [TEGAFUR], `O=c1[nH]c(=O)n([C@H]2CCCO2)cc1F` is higher in inhibition in vivo at 90 mg/kg: 51.4% for the first, 61.5% for the second.

With `O=c1[nH]c(=O)n([C@@H]2CCCO2)cc1F` the inhibition in vivo at 90 mg/kg was 71.9%.

System: Rattus norvegicus
Test: Toxicity in Donryu rat allografted with rat Yoshida cells assessed as body weight at 90 mg/kg, ip administered daily for 7 days starting 24 hrs after tumor inoculation measured on 10th day post-tumor inoculation (reference value: 53 gms)
Format: organism-based
Design: dose 90 mg/kg, route intraperitoneal
Details: in vivo
Outline: as §1

Compared with `O=c1[nH]c(=O)n(C2CCCO2)cc1F` (racemic) [TEGAFUR], `O=c1[nH]c(=O)n([C@H]2CCCO2)cc1F` is higher in Activity: 33.2 g for the first, 42 g for the second.

In the case of `O=c1[nH]c(=O)n([C@@H]2CCCO2)cc1F`, the Activity is reported as 39.3 g.

System: not listed separately
Test: Antitumor activity against rat AH-130 cells allografted in Donryu rat assessed as tumor weight at 90 mg/kg, ip administered daily for 7 days starting 24 hrs after tumor inoculation measured on 10th day post-tumor inoculation (reference value: 4.73 +/- 1.19 gms)
Format: functional
Details: route intraperitoneal
Outline: as §1

Going from `O=c1[nH]c(=O)n(C2CCCO2)cc1F` (racemic) [TEGAFUR] to `O=c1[nH]c(=O)n([C@H]2CCCO2)cc1F`, the Activity falls from 2.3 g to 1.82 g.

`O=c1[nH]c(=O)n([C@@H]2CCCO2)cc1F` showed an Activity of 1.33 g.

System: Klebsiella pneumoniae
Test: Antibacterial activity against Klebsiella pneumoniae ATCC 10031 assessed as growth inhibition after 24 hrs by plate dilution method
Format: functional
Details: ATCC 10031, 24 h
Outline: (§2)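 MIC determined by standard plate dilution in defined medium […], plates incubated 37 °C for 24 h.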

`O=c1[nH]c(=O)n(C2CCCO2)cc1F` (racemic) [TEGAFUR] and `O=c1[nH]c(=O)n([C@H]2CCCO2)cc1F` cannot be ordered by MIC: over 1000 µM for the first, over 1000 µM for the second.

First: O=c1[nH]cc(F)c(=O)[nH]1 [FLUOROURACIL]
Second: O=c1[nH]c(=O)n([C@@H]2CCCO2)cc1F
The MIC of the first is lower: 601 µM (≈ 78.2 µg/mL) for the first, over 1000 µM for the second.

System: YOSHIDA
Test: Antitumor activity against rat Yoshida cells allografted in Donryu rat assessed as inhibition of tumor growth at 90 mg/kg, ip administered daily for 7 days starting 24 hrs after tumor inoculation measured on 10th day post-tumor inoculation
Format: functional
Details: route intraperitoneal, read-out: TGI
Outline: as §1

Going from `O=c1[nH]c(=O)n(C2CCCO2)cc1F` (racemic) [TEGAFUR] to `O=c1[nH]c(=O)n([C@H]2CCCO2)cc1F`, the inhibition in vivo at 90 mg/kg falls from 38.9% to 33.7%.

Molecule `O=c1[nH]c(=O)n([C@@H]2CCCO2)cc1F` has an inhibition in vivo at 90 mg/kg of 40.6%.

System: YOSHIDA
Test: Antitumor activity against rat Yoshida cells allografted in Donryu rat assessed as tumor weight at 90 mg/kg, ip administered daily for 7 days starting 24 hrs after tumor inoculation measured on 10th day post-tumor inoculation (reference value: 3.65 +/- 0.60 gms)
Format: functional
Details: route intraperitoneal
Outline: as §1

Compared with `O=c1[nH]c(=O)n(C2CCCO2)cc1F` (racemic) [TEGAFUR], `O=c1[nH]c(=O)n([C@H]2CCCO2)cc1F` is higher in Activity: 2.23 g for the first, 2.42 g for the second.

`O=c1[nH]c(=O)n([C@@H]2CCCO2)cc1F` gave an Activity of 2.17 g.

System: Staphylococcus aureus
Test: Antibacterial activity against Staphylococcus aureus ATCC 6538P assessed as growth inhibition after 24 hrs by plate dilution method
Format: functional
Details: not given
Outline: as §2

`O=c1[nH]c(=O)n(C2CCCO2)cc1F` (racemic) [TEGAFUR] and `O=c1[nH]c(=O)n([C@H]2CCCO2)cc1F` are the same in MIC: 12 µM (≈ 2.4 µg/mL) for the first, 12 µM (≈ 2.4 µg/mL) for the second.

Going from `O=c1[nH]cc(F)c(=O)[nH]1` [FLUOROURACIL] to `O=c1[nH]c(=O)n([C@@H]2CCCO2)cc1F`, the MIC rises from 0.0723 µM (≈ 0.0094 µg/mL) to 12 µM (≈ 2.4 µg/mL) (170-fold).

System: Proteus vulgaris
Test: Antibacterial activity against Proteus vulgaris IFO 3045 assessed as growth inhibition after 24 hrs by plate dilution method
Format: functional
Details: IFO 3045, 24 h
Outline: as §2

`O=c1[nH]c(=O)n(C2CCCO2)cc1F` (racemic) [TEGAFUR] and `O=c1[nH]c(=O)n([C@H]2CCCO2)cc1F` cannot be ordered by MIC: over 1000 µM for the first, over 1000 µM for the second.

First: O=c1[nH]cc(F)c(=O)[nH]1 [FLUOROURACIL]
Second: O=c1[nH]c(=O)n([C@@H]2CCCO2)cc1F
The MIC of the first is lower: 18.5 µM (≈ 2.41 µg/mL) for the first, over 1000 µM for the second.

System: Micrococcus luteus
Test: Antibacterial activity against Sarcina lutea ATCC 9341 assessed as growth inhibition after 24 hrs by plate dilution method
Format: functional
Details: ATCC 9341, 24 h
Outline: as §2

Compared with `O=c1[nH]c(=O)n(C2CCCO2)cc1F` (racemic) [TEGAFUR], `O=c1[nH]c(=O)n([C@H]2CCCO2)cc1F` is 2-fold lower in MIC: 12 µM (≈ 2.4 µg/mL) for the first, 6 µM (≈ 1.2 µg/mL) for the second.

Compared with `O=c1[nH]cc(F)c(=O)[nH]1` [FLUOROURACIL], `O=c1[nH]c(=O)n([C@@H]2CCCO2)cc1F` is 170-fold higher in MIC: 0.0723 µM (≈ 0.0094 µg/mL) for the first, 12 µM (≈ 2.4 µg/mL) for the second.

System: Brevundimonas diminuta
Test: Antibacterial activity against Pseudomonas diminuta IAM 1513 assessed as growth inhibition after 24 hrs by plate dilution method
Format: functional
Details: IAM 1513, 24 h
Outline: as §2

`O=c1[nH]c(=O)n(C2CCCO2)cc1F` (racemic) [TEGAFUR] and `O=c1[nH]c(=O)n([C@H]2CCCO2)cc1F` cannot be ordered by MIC: over 1000 µM for the first, over 1000 µM for the second.

`O=c1[nH]cc(F)c(=O)[nH]1` [FLUOROURACIL] and `O=c1[nH]c(=O)n([C@@H]2CCCO2)cc1F` cannot be ordered by MIC: over 1000 µM for the first, over 1000 µM for the second.

System: Micrococcus flavus
Test: Antibacterial activity against Micrococcus flavus ATCC 10240 assessed as growth inhibition after 24 hrs by plate dilution method
Format: functional
Details: ATCC 10240, 24 h
Outline: as §2

`O=c1[nH]c(=O)n(C2CCCO2)cc1F` (racemic) [TEGAFUR] and `O=c1[nH]c(=O)n([C@H]2CCCO2)cc1F` are the same in MIC: 750 µM (≈ 150 µg/mL) for the first, 750 µM (≈ 150 µg/mL) for the second.

First: O=c1[nH]cc(F)c(=O)[nH]1 [FLUOROURACIL]
Second: O=c1[nH]c(=O)n([C@@H]2CCCO2)cc1F
The MIC of the first is 88000-fold lower: 0.00425 µM (≈ 0.000553 µg/mL) for the first, 375 µM (≈ 75.1 µg/mL) for the second.

System: Rattus norvegicus
Test: Toxicity in Donryu rat allografted with rat AH-130 cells assessed as body weight at 90 mg/kg, ip administered daily for 7 days starting 24 hrs after tumor inoculation measured on 10th day post-tumor inoculation (reference value: 64.1 gms)
Format: organism-based
Design: dose 90 mg/kg, route intraperitoneal
Details: in vivo
Outline: as §1

First: O=c1[nH]c(=O)n(C2CCCO2)cc1F (racemic) [TEGAFUR]
Second: O=c1[nH]c(=O)n([C@H]2CCCO2)cc1F
The Activity of the first is lower: 33 g for the first, 40.2 g for the second.

With `O=c1[nH]c(=O)n([C@@H]2CCCO2)cc1F` the Activity was 33 g.

System: Bacillus subtilis
Test: Antibacterial activity against Bacillus subtilis ATCC 6633 assessed as growth inhibition after 24 hrs by plate dilution method
Format: functional
Details: ATCC 6633, 24 h
Outline: as §2

`O=c1[nH]c(=O)n(C2CCCO2)cc1F` (racemic) [TEGAFUR] and `O=c1[nH]c(=O)n([C@H]2CCCO2)cc1F` are the same in MIC: 780 µM (≈ 156 µg/mL) for the first, 780 µM (≈ 156 µg/mL) for the second.

Going from `O=c1[nH]cc(F)c(=O)[nH]1` [FLUOROURACIL] to `O=c1[nH]c(=O)n([C@@H]2CCCO2)cc1F`, the MIC rises from 4.62 µM (≈ 0.601 µg/mL) to over 1000 µM.

System: not listed separately
Test: Drug metabolism in mouse liver microsomes assessed as fluorouracil release by measuring antibacterial activity against Staphylococcus aureus 209P at 200 ug after 4 hrs by thin layer cup method
Format: ADME
Details: not given
Outline: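 Mouse liver microsome fraction suspended in 10 mM phosphate buffer pH 7.4 with 1.15% KCl (equivalent to 25% homogenate); 0.8 mL suspension plus 200 µg isomer in 1 mL, no NADPH, 37 °C for 4 h. Unchanged substrate removed by CHCl3 extraction; released FU in neutralized aqueous layer quantified by antibacterial activity against S. aureus 209P, thin-layer-cup method.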

`O=c1[nH]c(=O)n([C@H]2CCCO2)cc1F` and `O=c1[nH]c(=O)n([C@@H]2CCCO2)cc1F` are within 1.5-fold of each other in Drug metabolism: 0.51 µg/mL for the first, 0.72 µg/mL for the second.

System: Escherichia coli
Test: Antibacterial activity against Escherichia coli NIHJ assessed as growth inhibition after 24 hrs by plate dilution method
Format: functional
Details: not given
Outline: as §2

`O=c1[nH]c(=O)n(C2CCCO2)cc1F` (racemic) [TEGAFUR] and `O=c1[nH]c(=O)n([C@H]2CCCO2)cc1F` cannot be ordered by MIC: over 1000 µM for the first, over 1000 µM for the second.

Going from `O=c1[nH]cc(F)c(=O)[nH]1` [FLUOROURACIL] to `O=c1[nH]c(=O)n([C@@H]2CCCO2)cc1F`, the MIC rises from 18.6 µM (≈ 2.42 µg/mL) to over 1000 µM.
